Test results from ChEMBL document CHEMBL1134510, “Adenosine analogues as selective inhibitors of glyceraldehyde-3-phosphate dehydrogenase of Trypanosomatidae via structure-based drug design” (J Med Chem, 2001).

Key:
[1] = In vitro inhibition of rabbit muscle GAPDH.; parameters: species or system Oryctolagus cuniculus
Outline: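 Spectrophotometric assay at 23 °C in 0.10 M triethanolamine/HCl, pH 7.5. Enzyme starts the reaction and inhibitors are in 5% DMSO-d₆. Initial rates over 0–2 min are compared with control. IC50 comes from ≥5 concentrations, or is extrapolated from ≥3 concentrations when above 50 µM.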

Trypanosoma brucei = experiment: Effective concentration required to block the growth of bloodstream Trypanosoma brucei; type: functional; conditions: read-out: ED50 (the source's name)
Outline: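 Bloodstream-form strain 427 trypomastigotes grown in HMI-9 with 10% fetal bovine serum, penicillin and streptomycin at 37 °C, 5% CO2. Inoculum 5 × 10³ parasites per well, drug given in serial dilutions, triplicate wells. Growth read at 48 h with Alamar Blue, checked against hemacytometer counts. Assay run twice.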

[2] = Inhibitory activity against Leishmania mexicana GAPDH; Inactive at 50 uM

| Structure (SMILES) | IC50 [1] | EC50 (Trypanosoma brucei) | IC50 [2] |
| --- | --- | --- | --- |
| N=C(N)c1ccc(OCCCCCOc2ccc(C(=N)N)cc2)cc1 [PENTAMIDINE] | > 50000 nM | 6 nM | – |
| COc1ccccc1C(=O)N[C@@H]1[C@H](O)[C@@H](CO)O[C@H]1n1cnc2c(NCc3cccc4ccccc34)ncnc21 | – | – | Not Active |
| O=C(N[C@@H]1[C@H](O)[C@@H](CO)O[C@H]1n1cnc2c(NCc3cccc4ccccc34)ncnc21)c1ccccc1Cl | – | – | Not Active |
| O=C(NC[C@H]1OC(n2cnc3c(NCc4cccc5ccccc45)ncnc32)[C@H](O)[C@@H]1O)C(c1ccccc1)c1ccccc1 (stereo partly specified) | – | – | Not Active |
| COc1cccc(C(=O)N[C@@H]2[C@H](O)[C@@H](CO)O[C@H]2n2cnc3c(NCc4c(OC)ccc5ccccc45)ncnc32)c1 | – | – | Not Active |
